ABHD5-PLIN5 inh: inhibitors of human ABHD5-perilipin-5 interaction; inhibition, % at 4 µM; Split G. princeps luciferase complementation, luminescence, 4 h; Q00G26+Q8WTS1; AID 602281; hit rate 0.78% among 360,000;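 active = inhibition above the mean inhibition across every tested compound plus 3 SD, cut at about 22% in these data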
B2AR ag: agonists of human beta-2 adrenergic receptor inducing internalization; P07550; Am2.2-beta2AR cells, FAP receptor internalization, flow cytometry; response, % (concentration not given with the values); hit rate 0.43% among 340,000; AID 504454;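 active = response above a set limit, near 3 SD of response in nonfluorescent compounds, cut at about 42% in these data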
Target sequence (P07550 whole entry, looked up): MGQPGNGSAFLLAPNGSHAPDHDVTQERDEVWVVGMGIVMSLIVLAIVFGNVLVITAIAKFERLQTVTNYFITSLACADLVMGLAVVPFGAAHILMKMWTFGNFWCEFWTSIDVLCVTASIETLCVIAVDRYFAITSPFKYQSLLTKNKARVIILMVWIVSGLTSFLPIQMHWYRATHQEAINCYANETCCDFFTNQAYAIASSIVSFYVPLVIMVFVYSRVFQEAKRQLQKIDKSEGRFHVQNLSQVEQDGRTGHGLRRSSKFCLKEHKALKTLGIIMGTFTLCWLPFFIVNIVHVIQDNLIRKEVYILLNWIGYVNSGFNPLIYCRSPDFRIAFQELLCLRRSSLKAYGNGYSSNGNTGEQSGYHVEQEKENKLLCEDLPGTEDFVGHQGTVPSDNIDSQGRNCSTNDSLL
NadD inh: inhibitors of Staphylococcus aureus NadD. purified NadD enzyme, colorimetric absorbance read-out. inhibition, % at 20 µM. hit rate 0.78% among 360,000. AID 602399; in the data active = inhibition above about 26%
GRK2 aptamer HTS: blocks RNA aptamer binding to human GRK2 | hit rate 0.59% among 330,000 | AID 488847 | bead flow cytometry, FAM-aptamer displacement from GRK2 | inhibition of aptamer binding, % at 10 µM;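 active = inhibition of aptamer binding above 40%, roughly 3 SD of noise, on plates passing a quality check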;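 also: median bead fluorescence of bound FAM aptamer so fluorescent compounds give negative values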
SENP1 inh: blocks the human SENP1 SUMO protease catalytic domain | Q9P0U3 | recombinant SENP1 catalytic domain, CyPet-SUMO1-YPet FRET cleavage | inhibition, % at 10 µM | hit rate 0.21% among 360,000 | AID 624204;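 active = inhibition at least 30% at 10 µM, raw YFP signal under a set limit, fluorescence ratio 0.5 to 1.5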
Target sequence (Q9P0U3 419-644 limits assumed): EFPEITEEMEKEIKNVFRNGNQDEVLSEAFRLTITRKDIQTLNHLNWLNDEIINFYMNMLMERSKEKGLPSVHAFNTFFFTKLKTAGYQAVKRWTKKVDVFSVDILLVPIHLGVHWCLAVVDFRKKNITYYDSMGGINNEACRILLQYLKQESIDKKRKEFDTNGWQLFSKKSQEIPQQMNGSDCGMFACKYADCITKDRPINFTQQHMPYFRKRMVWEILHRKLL
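Assay system – human recombinant His6-tagged SENP1 catalytic domain enzyme · Input – SENP1 enzyme, 20 pM final · Buffer or medium – Tris pH 8 buffer plus EDTA, NaCl, BME, BSA, NP40, catalase · Schedule – 50 min reaction at room temperature · Technique – FRET read of cyan and yellow fluorescence · Control set – no-enzyme wells low, DMSO-plus-enzyme wells high control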
NadD conf: NadD (S. aureus) inhibition, single concentration confirmation; shares compounds with NadD inh; purified S. aureus NadD, colorimetric enzyme assay; inhibition, % at 20 µM; hit rate 13% among 2,000; in the data active = inhibition mostly above about 42%, no sharp cut-off; inactive = mostly below about 42%
A number is an active result. In the library only some 2.5% were active in any assay of this set; here they are far more common.

For Cc1ccccc1-n1c(=O)cc(N2CCCCCC2)[nH]c1=O the results were ABHD5-PLIN5 inh inactive, B2AR ag inactive, NadD inh inactive, GRK2 aptamer HTS inactive and SENP1 inh inactive.
Screening CCOc1ccc(NS(=O)(=O)c2ccc3c(c2)N(C(C)=O)CCS3)cc1 returned ABHD5-PLIN5 inh inactive, B2AR ag inactive, NadD inh inactive, GRK2 aptamer HTS inactive and SENP1 inh inactive.
O=C(/C=C/c1ccc([N+](=O)[O-])cc1)/C=C/c1ccco1 was read as ABHD5-PLIN5 inh 63, B2AR ag inactive, NadD inh 38, GRK2 aptamer HTS inactive, SENP1 inh inactive and NadD conf inactive.
Screening CCc1ccccc1NC(=O)CCS(=O)(=O)c1ccc(C)cc1 returned ABHD5-PLIN5 inh inactive, B2AR ag inactive, NadD inh inactive, GRK2 aptamer HTS inactive and SENP1 inh inactive.
Cc1cc2nc(-c3ccco3)c(Cc3cccc(Cl)c3)n2c(C)c1Br was read as ABHD5-PLIN5 inh 26, NadD inh 61, SENP1 inh inactive and NadD conf inactive.
For NC(=S)NN=Cc1nccc2ccccc12 the results were ABHD5-PLIN5 inh inactive, B2AR ag inactive, NadD inh inactive and SENP1 inh inactive.
C/C(CC1CC(COCC(C)C)OC1=O)=N\Nc1nc(-c2ccccc2)cs1 (stereo not drawn) was read as ABHD5-PLIN5 inh inactive, B2AR ag inactive, NadD inh 28, GRK2 aptamer HTS inactive, SENP1 inh inactive and NadD conf inactive.
Screening O=C(N[C@@H]1C/C=C\C[C@H](CC(=O)N(CCO)Cc2ccccc2)C(=O)N[C@@H](Cc2c[nH]c3ccccc23)COC1=O)OCC1c2ccccc2-c2ccccc21 returned ABHD5-PLIN5 inh inactive, B2AR ag inactive, NadD inh 34, GRK2 aptamer HTS inactive, SENP1 inh inactive and NadD conf inactive.
Screening CCN1CCN(C(=O)c2ccc(Cl)c(S(=O)(=O)N(C)c3ccccc3)c2)CC1 returned ABHD5-PLIN5 inh inactive, B2AR ag inactive, NadD inh inactive, GRK2 aptamer HTS inactive and SENP1 inh inactive.
Screening Cc1cccc(-n2cnc3sc(C)c(C)c3c2=O)c1 returned ABHD5-PLIN5 inh inactive, B2AR ag inactive, NadD inh inactive, GRK2 aptamer HTS inactive and SENP1 inh inactive.
Screening Cc1c(NC(=O)Nc2ccc(Cl)c(Cl)c2)sc(=S)n1C returned ABHD5-PLIN5 inh inactive, B2AR ag inactive, NadD inh inactive, GRK2 aptamer HTS inactive and SENP1 inh inactive.
`O=C1NC[C@H](Cc2ccc(O)cc2)N(C[C@@H]2CCCN2C[C@H](Cc2ccccc2)N2C[C@H](Cc3ccc(O)cc3)N(CC3CCCCC3)C(=O)C2=O)C1=O` gave ABHD5-PLIN5 inh inactive, NadD inh 41, SENP1 inh inactive and NadD conf inactive.
For Cn1c(CNC(=O)c2ccc(Cl)c(Cl)c2)nnc1SCC(=O)Nc1sc2c(c1C#N)CCCC2 the results were ABHD5-PLIN5 inh inactive, B2AR ag inactive, NadD inh 45, GRK2 aptamer HTS inactive, SENP1 inh inactive and NadD conf inactive.
`Cc1cc(C(C)(C)C)c(OC(=O)[C@@H]2OC(c3ccccc3)=C[C@H]2c2ccccc2)c(C(C)(C)C)c1` gave ABHD5-PLIN5 inh inactive, B2AR ag inactive, NadD inh inactive, GRK2 aptamer HTS inactive and SENP1 inh inactive.
Cc1c(C(=O)NNC(=O)c2csc(N3CCOCC3)n2)oc2ccc(Br)cc12 was read as ABHD5-PLIN5 inh inactive, NadD inh 32, SENP1 inh inactive and NadD conf inactive.
For CCOC(=O)NCc1ccc2[nH]c(C)cc2c1 the results were ABHD5-PLIN5 inh inactive, B2AR ag inactive, NadD inh inactive, GRK2 aptamer HTS inactive and SENP1 inh inactive.
O=C(NCCc1ccc(F)cc1)c1ccc(NS(=O)(=O)c2ccc3[nH]c(=O)[nH]c3c2)cc1 was read as ABHD5-PLIN5 inh inactive, B2AR ag inactive, NadD inh inactive, GRK2 aptamer HTS inactive and SENP1 inh inactive.
Screening CC(C)C[C@H]1CNC(=S)N1C[C@H]1CCCN1C[C@H](Cc1ccc(O)cc1)N1C[C@H](Cc2ccc(O)cc2)N(CC2CCCCCC2)C1=S returned ABHD5-PLIN5 inh 27, NadD inh 44, SENP1 inh inactive and NadD conf inactive.
`Cc1ccc(C)c(NC(=S)N2CCC(NC(=O)c3cccc(F)c3)CC2)c1` gave ABHD5-PLIN5 inh inactive, B2AR ag inactive, NadD inh inactive, GRK2 aptamer HTS inactive and SENP1 inh inactive.
`Cc1ccc(-n2nc3c(c2NC(=O)/C=C\c2ccc4c(c2)OCO4)CSC3)c(C)c1` gave ABHD5-PLIN5 inh inactive, B2AR ag inactive, NadD inh 31, GRK2 aptamer HTS inactive, SENP1 inh inactive and NadD conf 57.
For O=C(N[C@@H]1C/C=C\C[C@@H](CC(=O)N(CCO)Cc2ccccc2)C(=O)N[C@@H](c2ccccc2)COC1=O)OCC1c2ccccc2-c2ccccc21 the results were ABHD5-PLIN5 inh inactive, B2AR ag inactive, NadD inh inactive, GRK2 aptamer HTS inactive and SENP1 inh inactive.
CCCCCCCCCCCCCCCC[n+]1ccc(C(N)=O)cc1 was read as ABHD5-PLIN5 inh inactive, B2AR ag inactive, NadD inh 29, GRK2 aptamer HTS inactive, SENP1 inh inactive and NadD conf inactive.
Screening Cc1ccc(C)c(N2CCN(C(=O)c3ccc(NC4=NC5CS(=O)(=O)CC5S4)cc3)CC2)c1 (stereo not drawn) returned ABHD5-PLIN5 inh inactive, B2AR ag inactive, NadD inh inactive, GRK2 aptamer HTS inactive and SENP1 inh inactive.
`O=C(O)c1ccccc1-c1ccc(C=c2sc3nc4cc(Br)cnc4n3c2=O)o1` gave ABHD5-PLIN5 inh inactive, NadD inh 59, SENP1 inh inactive and NadD conf inactive.
Screening CC(C)C[C@H]1CNC(=S)N1CC1CCCN1C[C@H](Cc1ccccc1)N1C[C@H](Cc2ccc(O)cc2)N(CC2CCCCCC2)C1=S (stereo partly drawn) returned ABHD5-PLIN5 inh inactive, B2AR ag inactive, NadD inh 32, SENP1 inh inactive and NadD conf inactive.
Screening CCOc1ccccc1NC(=O)CSC1=C(C#N)C(c2ccco2)C(C(=O)Nc2nc3ccccc3s2)=C(C)N1 (stereo not drawn) returned ABHD5-PLIN5 inh inactive, B2AR ag inactive, NadD inh 42, GRK2 aptamer HTS inactive, SENP1 inh inactive and NadD conf inactive.
For CCOC(=O)c1ccc(N=C2C(=S)N(c3ccc(C(=O)OCC)cc3)C(=N)N2/N=C/c2ccccc2)cc1 the results were ABHD5-PLIN5 inh inactive, B2AR ag inactive, NadD inh 39, GRK2 aptamer HTS inactive, SENP1 inh inactive and NadD conf inactive.
For COC(=O)c1c(NC(=O)c2ccc(C)c(S(=O)(=O)Nc3ccccc3C)c2)sc2c1CCCC2 the results were ABHD5-PLIN5 inh inactive, B2AR ag inactive, NadD inh 22, GRK2 aptamer HTS inactive, SENP1 inh inactive and NadD conf inactive.
O=C(N/N=C/C=C\c1ccccc1[N+](=O)[O-])c1cc(-c2ccc3ccccc3c2)n[nH]1 was read as ABHD5-PLIN5 inh inactive, B2AR ag inactive, NadD inh 43, SENP1 inh inactive and NadD conf 27.
For O=C(N=c1ccn(-c2nc3ccccc3nc2NS(=O)(=O)c2ccc(Cl)cc2)cc1)c1cccs1 the results were ABHD5-PLIN5 inh inactive, B2AR ag inactive, NadD inh 29, GRK2 aptamer HTS inactive, SENP1 inh inactive and NadD conf inactive.
`CC(C)C[C@@H](CN1CCC[C@H]1CN1C(=O)C(=O)NC[C@@H]1Cc1ccccc1)N1C[C@H](Cc2ccc(O)cc2)N(CC2CCCCCC2)C(=O)C1=O` gave ABHD5-PLIN5 inh inactive, NadD inh 41, SENP1 inh inactive and NadD conf inactive.
